ChEMBL document CHEMBL1140872, “Discovery of a potent and selective inhibitor for human carbonyl reductase 1 from propionate scanning applied to the macrolide zearalenone” (Bioorg Med Chem, 2009)

Experiments:
[1] = molecular target: T1, Carbonyl reductase [NADPH] 1 (Homo sapiens) (UniProt P16152); test: Binding affinity to human recombinant carbonyl reductase 1 expressed in Escherichia coli assessed as thermal shift by differential scanning fluorimetry in presence of NADPH
T1 sequence (whole entry): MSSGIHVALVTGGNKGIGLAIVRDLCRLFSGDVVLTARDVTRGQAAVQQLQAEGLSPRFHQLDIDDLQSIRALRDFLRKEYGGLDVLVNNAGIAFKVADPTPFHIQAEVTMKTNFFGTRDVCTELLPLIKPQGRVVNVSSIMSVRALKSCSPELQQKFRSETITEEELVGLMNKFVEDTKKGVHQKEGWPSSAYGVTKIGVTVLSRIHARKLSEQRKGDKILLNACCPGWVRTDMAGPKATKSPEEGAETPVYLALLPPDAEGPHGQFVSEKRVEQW
How it was run: (§1)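 Thermal-shift (DSF) binding assay with purified recombinant catalytic domains or proteins carrying an N- or C-terminal His6 tag or GST fusion. Purity was >95% by SDS/PAGE and identity was confirmed by MS. Protein was at 2 µM final in 10 mM HEPES pH 7.5 and 150 mM NaCl. Tm shift is reported, with 2 °C as the threshold for binding.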

[2] = molecular target: Mitogen-activated protein kinase 6 (Homo sapiens) (UniProt Q16659); test: Binding affinity to human recombinant MAPK6 expressed in Escherichia coli assessed as thermal shift by differential scanning fluorimetry; how it was run: as §1
[3] = molecular target: T2, Mitogen-activated protein kinase kinase kinase 5 (Homo sapiens) (UniProt Q99683); test: Binding affinity to human recombinant MAP3K5 expressed in Escherichia coli assessed as thermal shift by differential scanning fluorimetry; how it was run: as §1
T2 sequence (whole entry): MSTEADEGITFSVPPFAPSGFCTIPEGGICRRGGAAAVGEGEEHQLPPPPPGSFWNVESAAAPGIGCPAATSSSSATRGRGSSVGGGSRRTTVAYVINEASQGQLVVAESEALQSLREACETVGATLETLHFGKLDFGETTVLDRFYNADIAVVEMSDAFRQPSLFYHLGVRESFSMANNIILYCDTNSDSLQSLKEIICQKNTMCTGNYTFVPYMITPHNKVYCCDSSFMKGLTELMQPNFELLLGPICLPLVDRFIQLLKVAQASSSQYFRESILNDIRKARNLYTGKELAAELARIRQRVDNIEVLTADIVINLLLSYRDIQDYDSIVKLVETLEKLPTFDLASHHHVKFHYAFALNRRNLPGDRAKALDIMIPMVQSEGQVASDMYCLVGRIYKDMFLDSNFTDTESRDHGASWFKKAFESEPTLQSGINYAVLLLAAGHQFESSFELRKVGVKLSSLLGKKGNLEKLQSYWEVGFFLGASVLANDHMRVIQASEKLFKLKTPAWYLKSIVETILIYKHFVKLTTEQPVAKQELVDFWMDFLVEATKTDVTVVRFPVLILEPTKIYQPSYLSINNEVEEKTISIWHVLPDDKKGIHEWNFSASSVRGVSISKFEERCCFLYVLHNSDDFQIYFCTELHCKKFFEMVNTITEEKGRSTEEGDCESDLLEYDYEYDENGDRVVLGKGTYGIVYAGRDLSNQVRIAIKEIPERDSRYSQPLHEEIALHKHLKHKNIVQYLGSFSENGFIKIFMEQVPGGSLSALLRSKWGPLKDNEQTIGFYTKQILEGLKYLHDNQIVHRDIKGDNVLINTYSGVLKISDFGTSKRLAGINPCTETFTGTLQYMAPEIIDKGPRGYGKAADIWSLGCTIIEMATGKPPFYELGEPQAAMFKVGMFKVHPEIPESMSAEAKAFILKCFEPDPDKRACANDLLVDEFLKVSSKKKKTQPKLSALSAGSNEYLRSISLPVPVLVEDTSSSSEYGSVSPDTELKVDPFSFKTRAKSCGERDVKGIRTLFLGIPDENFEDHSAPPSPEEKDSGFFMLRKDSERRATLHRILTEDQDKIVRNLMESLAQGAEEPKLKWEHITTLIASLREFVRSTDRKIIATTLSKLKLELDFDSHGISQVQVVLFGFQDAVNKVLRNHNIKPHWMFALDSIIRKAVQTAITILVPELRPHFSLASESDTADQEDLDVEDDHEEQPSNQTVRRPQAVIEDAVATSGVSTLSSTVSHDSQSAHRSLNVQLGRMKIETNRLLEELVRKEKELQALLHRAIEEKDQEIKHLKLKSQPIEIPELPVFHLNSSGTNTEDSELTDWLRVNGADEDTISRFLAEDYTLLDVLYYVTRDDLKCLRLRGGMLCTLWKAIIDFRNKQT

Measured: Tm

Mitogen-activated protein kinase 6 (Homo sapiens), sequence (Q16659 whole entry): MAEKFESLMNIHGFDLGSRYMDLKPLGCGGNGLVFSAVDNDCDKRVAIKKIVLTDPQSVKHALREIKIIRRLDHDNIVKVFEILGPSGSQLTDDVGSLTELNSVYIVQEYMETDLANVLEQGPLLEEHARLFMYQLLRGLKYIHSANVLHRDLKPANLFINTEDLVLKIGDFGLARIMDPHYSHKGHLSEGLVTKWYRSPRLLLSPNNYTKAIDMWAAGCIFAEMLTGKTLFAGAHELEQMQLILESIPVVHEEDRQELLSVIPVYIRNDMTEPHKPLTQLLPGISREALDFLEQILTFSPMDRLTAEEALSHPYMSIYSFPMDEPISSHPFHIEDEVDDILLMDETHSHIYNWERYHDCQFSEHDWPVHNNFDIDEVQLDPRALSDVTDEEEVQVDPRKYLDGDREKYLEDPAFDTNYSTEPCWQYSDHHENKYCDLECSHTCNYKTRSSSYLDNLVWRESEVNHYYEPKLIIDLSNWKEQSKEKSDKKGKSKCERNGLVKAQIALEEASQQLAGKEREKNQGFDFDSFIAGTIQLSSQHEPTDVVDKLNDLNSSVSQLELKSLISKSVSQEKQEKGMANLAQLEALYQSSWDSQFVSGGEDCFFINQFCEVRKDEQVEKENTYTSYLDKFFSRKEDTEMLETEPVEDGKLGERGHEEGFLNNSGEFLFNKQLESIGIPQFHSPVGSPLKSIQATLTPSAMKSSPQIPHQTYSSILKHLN

C[C@H]1CCCC(=O)CCC/C=C/c2cc(O)cc(O)c2C(=O)O1
< 2 °C: [1] | [2] | [3]

COc1cc(O)c2c(c1)/C=C/CC[C@H](C)C(=O)CCC[C@H](C)OC2=O
< 2 °C: [1] | [2] | [3]

COc1cc2c(c(OC)c1)C(=O)O[C@@H](C)CCCC(=O)[C@@H](C)CC/C=C/2
< 2 °C: [1] | [2] | [3]

COc1cc2c(c(OC)c1)C(=O)O[C@@H](C)CCC[C@@H](O)[C@@H](C)CC/C=C/2
< 2 °C: [1] | [2] | [3]

C[C@@H]1C[C@H]2O[C@@H]2/C=C\C=C\C(=O)Cc2c(Cl)c(O)cc(O)c2C(=O)O1 [RADICICOL]
< 2 °C: [1] | [2] | [3]

COC1=C2C[C@@H](C)C[C@H](OC)[C@H](O)[C@@H](C)/C=C(\C)[C@H](OC(N)=O)[C@@H](OC)/C=C\C=C(/C)C(=O)NC(=CC1=O)C2=O
< 2 °C: [1] | [2] | [3]

C[C@H]1CCCC(=O)[C@@H](C)CC/C=C/c2cc(O)cc(O)c2C(=O)O1
< 2 °C: [1] | [2] | [3]
